Reference: ChEMBL document CHEMBL3860061, “A Novel Parkinson's Disease Drug Candidate with Potent Anti-neuroinflammatory Effects through the Src Signaling Pathway” (J Med Chem, 2016)
pIC50: −log10 of the molar value. Activity calls are given as the source filed them. No cut-off for these calls is given here.

What was measured:
Mus musculus [1] = test: Antineuro-inflammatrory activity in MPTP/probenecid-induced chronic C57/BL mouse Parkinson's disease model assessed as decrease in IL-1beta level in midbrain at 10 to 20 mg/kg dosed once daily for 7 weeks post 10 doses of MPTP/probenecid for 5 weeks measured after last MPTP/probenecid dose for 5 weeks by ELISA; format: functional, organism-based
In short: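 Male C57/BL mice (22–25 g) received 10 doses of MPTP hydrochloride (25 mg/kg in saline, s.c.) plus probenecid (250 mg/kg in DMSO, i.p.) over 5 weeks. Only mice failing the rotarod afterwards were randomised to agent (5, 10, 20 mg/kg) or L-DOPA 20 mg/kg in 0.5% CMC-Na, once daily for 7 weeks. Midbrain lysate in non-denaturing buffer with protease inhibitor; IL-1β or TNF-α by ELISA, n = 6.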

[2] = biological target: Proto-oncogene tyrosine-protein kinase Src (Rattus norvegicus) (UniProt Q9WUD9); test: Inhibition of Src in Sprague-Dawley rat primary microglia cells assessed as suppression of LPS-stimulated PTEN phosphorylation at Tyr-240 residue at 10 uM preincubated for 1 hr followed by LPS challenge measured after 3 hrs by Western blot analysis
Sequence of Proto-oncogene tyrosine-protein kinase Src (Rattus norvegicus) (Q9WUD9 2-536 limits assumed): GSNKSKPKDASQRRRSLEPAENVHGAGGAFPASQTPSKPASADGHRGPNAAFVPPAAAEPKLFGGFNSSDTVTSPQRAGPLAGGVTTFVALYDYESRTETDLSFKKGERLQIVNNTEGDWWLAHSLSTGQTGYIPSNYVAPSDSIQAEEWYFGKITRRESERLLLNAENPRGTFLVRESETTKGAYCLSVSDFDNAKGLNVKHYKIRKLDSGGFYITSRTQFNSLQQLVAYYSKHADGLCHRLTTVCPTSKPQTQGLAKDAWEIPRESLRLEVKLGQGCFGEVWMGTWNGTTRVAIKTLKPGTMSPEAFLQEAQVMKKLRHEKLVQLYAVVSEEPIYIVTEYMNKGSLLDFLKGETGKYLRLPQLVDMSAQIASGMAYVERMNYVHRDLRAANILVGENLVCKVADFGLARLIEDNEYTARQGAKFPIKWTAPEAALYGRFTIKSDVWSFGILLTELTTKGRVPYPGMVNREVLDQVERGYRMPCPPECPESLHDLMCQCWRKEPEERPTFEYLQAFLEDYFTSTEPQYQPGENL
In short: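 Primary microglia from 1-day-old Sprague-Dawley rat brains, grown to confluence 12–14 days, shaken off astroglia (>98% pure). Agent at 10 µM added 1 h before LPS 100 ng/mL. Phosphorylated Src, Akt and PTEN measured 3 h later by Western blot, n = 4.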

Mus musculus [3] = test: In vivo inhibition of Src in MPTP/probenecid-induced chronic C57/BL mouse Parkinson's disease model assessed as effect on Akt expression level in midbrain at 5 to 20 mg/kg dosed once daily for 7 weeks post 10 doses of MPTP/probenecid for 5 weeks by iTRAQ-labelled 2D-LC/MS/MS analysis; format: functional, organism-based
Mus musculus [4] = test: Increase in dopamine level in striatum of MPTP-induced subacute C57/BL mouse Parkinson's disease model at 10 to 20 mg/kg […] dosed 30 mins prior to each MPTP injection for 5 days and administered continously for 7 days post last MPTP dose by HPLC analysis; format: functional, organism-based
In short: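 Sub-acute model: male C57/BL mice given MPTP·HCl 30 mg/kg i.p. for 5 days. Agent (5–20 mg/kg) or L-DOPA 20 mg/kg in 0.5% CMC-Na dosed 30 min before each injection, then for 7 more days. Striatum sonicated in 0.6 N perchloric acid, centrifuged, phosphate/citrate/EDTA solution added, recentrifuged; dopamine by HPLC, n = 8.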

Mus musculus [5] = test: Neuroprotective activity in MPTP-induced subacute C57/BL mouse Parkinson's disease model assessed as improvement in motor behavior at 5 to 20 mg/kg […] dosed 30 mins prior to each MPTP injection for 5 days and administered continously for 7 days post last MPTP dose by pole test; format: functional, organism-based
In short: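 Sub-acute MPTP model (30 mg/kg i.p. × 5 days) in male C57/BL mice. Agent (5–20 mg/kg) or L-DOPA 20 mg/kg given 30 min before each injection and for 7 days after. Rotarod at 14 rpm, up to 120 s, fall latency over three trials 1 h apart. Pole test: 50 cm pole, descent scored 1–5, two trials 1 h apart, pre-trained. n = 15.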

Mus musculus [6] = test: Effect on ARHGAP21 protein expression level in midbrain of MPTP/probenecid-induced chronic C57/BL mouse Parkinson's disease model at 5 to 20 mg/kg dosed once daily for 7 weeks post 10 doses of MPTP/probenecid for 5 weeks by iTRAQ-labelled 2D-LC/MS/MS analysis; format: functional, organism-based
Mus musculus [7] = test: Antineuro-inflammatrory activity in MPTP-induced subacute C57/BL mouse Parkinson's disease model assessed as decrease in TNF-alpha levels in midbrain at 10 to 20 mg/kg […] dosed 30 mins prior to each MPTP injection for 5 days and administered continuously for 7 days post last MPTP dose measured on day 12 post last dose by ELISA; format: functional, organism-based
Mus musculus [8] = test: Neuroprotective activity in MPTP/probenecid-induced chronic C57/BL mouse Parkinson's disease model assessed as improvement in motor behavior at 5 to 20 mg/kg dosed once daily for 7 weeks post 10 doses of MPTP/probenecid for 5 weeks measured after last MPTP/probenecid dose by rotarod test; format: functional, organism-based
In short: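 Chronic MPTP/probenecid model (10 doses over 5 weeks), then agent (5–20 mg/kg) or L-DOPA 20 mg/kg daily for 7 weeks. Rotarod at 14 rpm, up to 120 s, fall latency from three trials 1 h apart. Pole test: gauze-wrapped 50 cm pole, descent scored 1–5, two trials 1 h apart after pre-training. n = 15.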

Mus musculus [9] = test: Effect on ARHGAP21 protein expression level in midbrain of MPTP/probenecid-induced chronic C57/BL mouse Parkinson's disease model at 5 to 20 mg/kg dosed once daily for 7 weeks post 10 doses of MPTP/probenecid for 5 weeks by Western blot analysis; format: functional, organism-based
Mus musculus [10] = test: Neuroprotective activity in alpha-syn A53T transgenic B6C3H mouse assessed as improvement in motor behavior at 5 to 20 mg/kg dosed once daily for 12 consecutive weeks by pole test; format: functional, organism-based
Mus musculus [11] = test: Effect on GSK3beta protein expression level in midbrain of MPTP/probenecid-induced chronic C57/BL mouse Parkinson's disease model at 5 to 20 mg/kg dosed once daily for 7 weeks post 10 doses of MPTP/probenecid for 5 weeks by iTRAQ-labelled 2D-LC/MS/MS analysis; format: functional, organism-based
Mus musculus [12] = test: Neuroprotective activity in MPTP-induced subacute C57/BL mouse Parkinson's disease model assessed as reversal of decline of TH-positive neuron levels in substantia nigra at 10 to 20 mg/kg […] dosed 30 mins prior to each MPTP injection for 5 days and administered continuously for 7 days post last MPTP dose by 3,3'-diaminobenzidine staining based light microscopic analysis; format: functional, organism-based
In short: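 Sub-acute MPTP model (30 mg/kg i.p. × 5 days) with agent (5–20 mg/kg) or L-DOPA pre-dosing and 7 days of continued dosing. Fixed brains cut at 40 µm on a freezing microtome; coronal nigral sections stained with anti-TH and DAB/peroxide; TH-positive cells counted blind by light microscopy.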

[13] = biological target: Proto-oncogene tyrosine-protein kinase Src (Mus musculus, UniProt P05480); test: Inhibition of Src in mouse BV2 cells assessed as suppression of LPS-induced NO release preincubated for 1 hr followed by LPS addition measured after 24 hrs by Griess assay; format: cell-based, BV-2
Sequence of Proto-oncogene tyrosine-protein kinase Src (P05480 2-535 limits assumed): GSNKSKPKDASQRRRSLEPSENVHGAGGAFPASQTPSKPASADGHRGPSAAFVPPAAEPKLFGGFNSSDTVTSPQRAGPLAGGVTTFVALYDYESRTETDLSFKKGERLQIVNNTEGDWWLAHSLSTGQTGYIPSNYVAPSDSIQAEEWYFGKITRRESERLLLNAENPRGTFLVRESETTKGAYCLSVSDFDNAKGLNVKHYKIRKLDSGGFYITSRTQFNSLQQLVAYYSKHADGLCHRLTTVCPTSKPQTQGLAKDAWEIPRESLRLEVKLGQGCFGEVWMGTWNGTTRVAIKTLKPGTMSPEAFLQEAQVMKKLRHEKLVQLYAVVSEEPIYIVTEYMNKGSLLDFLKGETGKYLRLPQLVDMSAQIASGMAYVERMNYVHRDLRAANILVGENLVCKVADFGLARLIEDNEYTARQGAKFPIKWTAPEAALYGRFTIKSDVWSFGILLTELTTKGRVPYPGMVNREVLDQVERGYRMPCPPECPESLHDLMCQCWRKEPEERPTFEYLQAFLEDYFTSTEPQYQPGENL
In short: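 BV-2 cells in DMEM/10% FBS, plated at 5×10^3 per well. After 24 h, treated at 100, 50, 10, 5, 1 and 0.1 µM; 1 h later LPS 300 ng/mL added. After another 24 h, nitrite in the medium measured by Griess assay.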

Mus musculus [14] = test: Neuroprotective activity in alpha-syn A53T transgenic B6C3H mouse assessed as improvement in motor behavior at 5 to 20 mg/kg dosed once daily for 12 consecutive weeks by rotarod test; format: functional, organism-based
In short: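 Male B6;C3H mice overexpressing mutant alpha-syn (A53T), housed on a 12-h light/dark cycle at 24 °C and 60% humidity, were acclimatised for 1 week. Daily dosing ran 12 consecutive weeks from 4 months of age. Wild-type mice received 0.5% CMC-Na, and L-DOPA 20 mg/kg was the reference. Rotarod ran at 14 rpm for up to 120 s, recording latency to first fall. Each mouse had three trials with 1 h rest between them. n = 15; mean ± SD.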

For `COc1cc(OC)c(CN[C@@H](CO)C(=O)O)c(OC)c1`, the Activity (Mus musculus [1]) was “Active”, the inhibition [2] was “Active” and the inhibition (Mus musculus [3]) was “Active”. The Activity (Mus musculus [4]) was “Active”, the Activity (Mus musculus [5]) was “Active” and the Activity (Mus musculus [6]) was “Active”. The Activity (Mus musculus [7]) was “Active”, the Activity (Mus musculus [8]) was “Active” and the Activity (Mus musculus [9]) was “Active”. The Activity (Mus musculus [10]) was “Active”, the Activity (Mus musculus [11]) was “Active” and the Activity (Mus musculus [12]) was “Active”. For the same compound, the pIC50 [13] was 5.18 and the Activity (Mus musculus [14]) was “Active”.
